Laboratory results taken from ChEMBL document CHEMBL4842351, “Synthesis and evaluation of novel and potent protease activated receptor 4 (PAR4) antagonists based on a quinazolin-4(3H)-one scaffold” (Eur J Med Chem, 2021).
One block for each compound: values may come before it. Activity calls are given as the source filed them. The rule behind the calls is not given here.

Columns and labels:
[1] = target: T1, Proteinase-activated receptor 4 (Homo sapiens) (UniProt Q96RI0); assay: Antagonist activity at PAR4 in human platelet-rich plasma assessed as inhibition of PAR4 AP AYPGKF-NH2-induced platelet aggregation at 0.2 uM by photo-turbidimetry assay relative to control; format: functional
T1 sequence (whole entry): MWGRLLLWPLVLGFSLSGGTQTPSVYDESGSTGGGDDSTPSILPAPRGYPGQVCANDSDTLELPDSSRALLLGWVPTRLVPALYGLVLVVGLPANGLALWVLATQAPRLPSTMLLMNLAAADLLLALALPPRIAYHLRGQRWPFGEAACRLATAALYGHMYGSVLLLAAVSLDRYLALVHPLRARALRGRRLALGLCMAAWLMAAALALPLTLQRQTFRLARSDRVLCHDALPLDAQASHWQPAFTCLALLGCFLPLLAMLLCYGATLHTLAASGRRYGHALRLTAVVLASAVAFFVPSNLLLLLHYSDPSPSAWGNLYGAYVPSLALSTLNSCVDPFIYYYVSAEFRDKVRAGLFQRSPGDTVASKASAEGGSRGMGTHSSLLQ
How it was run: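 Human PRP from donated blood, spun at 160×g for 15 min, then adjusted to 3×10⁸/mL with PPP (2000×g, 15 min). Compound or saline vehicle preincubated with PRP for 5 min at 37 °C. Aggregation induced by AYPGKF-NH₂; maximal aggregation measured by light transmittance for 5 min. Percent inhibition at a single point; IC50 from ≥5 concentrations by curve fitting.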

Platelet [2] = assay: Antiplatelet activity against collagen-induced human platelet aggregation in platelet in platelet rich plasma assessed as inhibition of platelet aggregation at 10 uM by photo-turbidimetry method; format: functional, cell-based
How it was run: (§1)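 Human PRP prepared as for the aggregation assay and adjusted to 3×10⁸/mL. Compound preincubated for 5 min at 37 °C, then aggregation triggered by AYPGKF, SFLLRN, collagen, ADP or U46619. Maximum percent inhibition taken from 5 min light-transmittance traces. Mean ± SD, n=3.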

[3] = Metabolic stability in mouse liver microsomes assessed as half life incubated for 60 mins by LC-MS/MS analysis; format: ADME, Microsome
How it was run: (§2)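 Human, rat or mouse liver microsomes in potassium phosphate buffer at pH ~7.4, warmed to 37 °C with compound (DMSO stock diluted in acetonitrile). Reaction started with NADPH; no-NADPH negative controls. Aliquots taken at 0 and 60 min, quenched in ice-cold acetonitrile with internal standard, and parent measured by LC/MS/MS. t1/2 = 0.693/k from ln concentration vs time; CLint derived from t1/2. Triplicate; mean ± SD.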

[4] = Cytotoxicity against HEK293T cells assessed as cell viability at 10 uM incubated for 48 hrs by CCK-8 assay; format: cell-based, HEK-293T; settings: human, read-out: Activity
How it was run: (§3)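 HEK293 cells in exponential growth, 4000/well, left to adhere overnight, then exposed to three compound concentrations for 48 h. Equal-volume DMSO served as control. CCK-8 added for 2 h at 37 °C in the dark, absorbance read at 450 nm. Viability = OD sample/OD control × 100; mean ± SD, n=3.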

[5] = Metabolic stability in rat liver microsomes assessed as intrinsic clearance incubated for 60 mins by LC-MS/MS analysis; format: ADME, Microsome; settings: 1 h; how it was run: as §2
[6] = target: T2, Proteinase-activated receptor 1 (Homo sapiens, UniProt P25116); assay: Antagonist activity at human PAR1 expressed in Ga15-HEK293 cells assessed as reduction in PAR1 AP SFFLRR-NH2-induced cytosolic calcium incubated for 24 hrs by FLIPR - calcium mobilization assay; format: functional, cell-based
T2 sequence (P25116 whole entry): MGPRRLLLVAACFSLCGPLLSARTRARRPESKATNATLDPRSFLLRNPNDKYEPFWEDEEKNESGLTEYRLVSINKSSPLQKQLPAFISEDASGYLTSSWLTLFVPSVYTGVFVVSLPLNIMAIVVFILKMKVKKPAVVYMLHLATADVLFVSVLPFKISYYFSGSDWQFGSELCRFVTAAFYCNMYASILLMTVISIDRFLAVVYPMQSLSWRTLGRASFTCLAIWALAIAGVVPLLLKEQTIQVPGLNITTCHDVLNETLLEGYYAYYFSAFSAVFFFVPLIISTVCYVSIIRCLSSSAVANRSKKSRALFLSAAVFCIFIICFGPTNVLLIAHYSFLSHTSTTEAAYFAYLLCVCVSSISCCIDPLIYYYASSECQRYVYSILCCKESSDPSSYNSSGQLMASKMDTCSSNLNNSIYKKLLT
How it was run: (§4)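 HEK293/Gα15 cells stably expressing human PAR1, PAR2 or PAR4, seeded at 45,000 cells/well and grown for 24 h at 37 °C, 5% CO₂. Cells loaded with calcium dye for 60 min at 37 °C in the dark. Compounds diluted from DMSO in HBSS and preincubated in the dark at room temperature. Agonists: SFFLRR (PAR1), 2-furoyl-LIGRLO-NH₂ (PAR2), AYPGKF-NH₂ (PAR4). Fluorescence read on FLIPR; 10-point half-log curves; mean of ≥2 determinations.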

[7] = Metabolic stability in mouse liver microsomes assessed as intrinsic clearance incubated for 60 mins by LC-MS/MS analysis; format: ADME, Microsome; settings: 1 h; how it was run: as §2
Platelet [8] = assay: Antiplatelet activity against ADP-induced human platelet aggregation in platelet in platelet rich plasma assessed as inhibition of platelet aggregation at 10 uM by photo-turbidimetry method; format: functional, cell-based; how it was run: as §1
[9] = Cytotoxicity against HEK293T cells assessed as cell viability at 20 uM incubated for 48 hrs by CCK-8 assay; format: cell-based, HEK-293T; settings: human, read-out: Activity; how it was run: as §3
[10] = target: T3, Proteinase-activated receptor 2 (Homo sapiens, UniProt P55085); assay: Antagonist activity at human PAR2 expressed in Ga15-HEK293 cells assessed as reduction in PAR2 AP 2-furoyl-LIGRLO-NH2-induced cytosolic calcium incubated for 24 hrs by FLIPR - calcium mobilization assay; format: functional, cell-based; how it was run: as §4
T3 sequence (P55085 whole entry): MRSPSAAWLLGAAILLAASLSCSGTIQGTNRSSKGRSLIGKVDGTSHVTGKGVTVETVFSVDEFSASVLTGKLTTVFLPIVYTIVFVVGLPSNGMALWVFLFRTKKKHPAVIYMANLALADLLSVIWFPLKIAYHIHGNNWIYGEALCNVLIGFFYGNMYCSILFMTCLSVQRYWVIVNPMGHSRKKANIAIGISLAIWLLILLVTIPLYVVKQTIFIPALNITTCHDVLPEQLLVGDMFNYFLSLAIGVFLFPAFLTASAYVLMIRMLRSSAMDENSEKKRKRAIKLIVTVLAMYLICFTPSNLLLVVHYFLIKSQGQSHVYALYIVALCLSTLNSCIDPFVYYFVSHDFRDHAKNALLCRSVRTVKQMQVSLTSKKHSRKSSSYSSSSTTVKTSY

[11] = target: T4, Proteinase-activated receptor 4 (Homo sapiens, UniProt Q96RI0); assay: Antagonist activity at human PAR4 expressed in Ga15-HEK293 cells assessed as reduction in PAR4 AP AYPGKF-NH2-induced cytosolic calcium incubated for 24 hrs by FLIPR - calcium mobilization assay; format: functional, cell-based; how it was run: as §4
T4 sequence (Q96RI0 whole entry): T1 sequence (whole entry)

[12] = Metabolic stability in rat liver microsomes assessed as half life incubated for 60 mins by LC-MS/MS analysis; format: ADME, Microsome; how it was run: as §2
[13] = Metabolic stability in human liver microsomes assessed as intrinsic clearance incubated for 60 mins by LC-MS/MS analysis; format: ADME, Microsome; settings: 1 h
Platelet [14] = assay: Antiplatelet activity against AYPGKF-NH2-induced human platelet in platelet rich plasma assessed as inhibition of platelet aggregation at 10 uM by photo-turbidimetry method; format: functional, cell-based; how it was run: as §1
[15] = Cytotoxicity against HEK293T cells assessed as cell viability at 1 uM incubated for 48 hrs by CCK-8 assay; format: cell-based, HEK-293T; settings: human, read-out: Activity; how it was run: as §3
Platelet [16] = assay: Antiplatelet activity against U46619-induced human platelet aggregation in platelet in platelet rich plasma assessed as inhibition of platelet aggregation at 10 uM by photo-turbidimetry method; format: functional, cell-based; how it was run: as §1
[17] = Metabolic stability in human liver microsomes assessed as half life incubated for 60 mins by LC-MS/MS analysis; format: ADME, Microsome
Platelet [18] = assay: Antiplatelet activity against SFLLRN-NH2-induced human platelet in platelet rich plasma assessed as inhibition of platelet aggregation at 10 uM by photo-turbidimetry method; format: functional, cell-based; how it was run: as §1

inhibition [1]: 25.7%
SMILES: CCCCc1cc(-c2nc3c(s2)CCCC3)c2ncn(C)c(=O)c2c1

inhibition [1]: 18.7%
SMILES: COc1cc(F)c2nc(-c3cccc4c(=O)n(C)cnc34)sc2c1

inhibition [1]: 35.7%
SMILES: COCn1cnc2c(-c3nc4c(s3)CCCC4)cc(C)cc2c1=O

inhibition [1]: 36.5%
SMILES: CCn1cnc2c(-c3nc4c(Cl)cc(OC)cc4s3)cc(C)cc2c1=O

inhibition [1]: 21.3%
SMILES: Cc1cc(-c2nc3c(Cl)cc(Cl)cc3s2)c2ncn(C)c(=O)c2c1

inhibition [1]: 17.9%
SMILES: Cc1cc(-c2nc3c(Cl)cc(OCCNS(=O)(=O)c4ccccc4)cc3s2)c2ncn(C)c(=O)c2c1

half-life [3]: 7.13 h | CLH [5]: 7.73 mL/min/g | IC50 [6]: > 3160 nM | CLH [7]: 12.8 mL/min/g | IC50 [10]: > 1000 nM | IC50 [11]: 1.2 nM | half-life [12]: 5.38 h | CLH [13]: 3.51 mL/min/g | half-life [17]: 7.4 h
SMILES: Cc1cc(-c2nc3c(Cl)cc(OCCNS(=O)(=O)c4ccc(C(F)(F)F)cc4)cc3s2)c2ncn(C)c(=O)c2c1
Activity (Platelet [2]): inactive | viability at 48 h, 10 µM [4]: 76.8% | Activity (Platelet [8]): inactive | viability at 48 h, 20 µM [9]: 61.8% | Activity (Platelet [14]): Active | viability at 48 h, 1 µM [15]: 87.7% | Activity (Platelet [16]): inactive | Activity (Platelet [18]): inactive

inhibition [1]: 6.5%
SMILES: Cc1cc(-c2ccc(F)cc2O)c2ncn(C)c(=O)c2c1

inhibition [1]: 1.8%
SMILES: Cc1cc(-c2cccnc2)c2ncn(C)c(=O)c2c1

inhibition ([1]; filed as antagonist): 41.6%
SMILES: Cc1cc(-c2nc3c(s2)CCCC3)c2nc[nH]c(=O)c2c1

inhibition [1]: 30.5%
SMILES: Cc1ccc(S(=O)(=O)NCCOc2cc(Cl)c3nc(-c4cc(C)cc5c(=O)n(C)cnc45)sc3c2)cc1

inhibition [1]: 15.2%
SMILES: COc1cc(Cl)c2nc(-c3cc(C)cc4c(=O)n(C(C)C)cnc34)sc2c1

inhibition [1]: 16%
SMILES: Cc1cc(-c2ccccc2F)c2ncn(C)c(=O)c2c1

inhibition ([1]; filed as antagonist): 44.4%
SMILES: Cc1cc(-c2cc3ccccc3o2)c2ncn(C)c(=O)c2c1

inhibition [1]: 7.1%
SMILES: Cc1cc(-c2nccs2)c2ncn(C)c(=O)c2c1

inhibition ([1]; filed as antagonist): 47.1%
SMILES: Cc1cc(-c2nc3c(Cl)cc(OCCNS(=O)(=O)c4ccc(Cl)cc4Cl)cc3s2)c2ncn(C)c(=O)c2c1

inhibition [1]: 35.7%
SMILES: Cc1cc(-c2nc3c(Cl)cc4c(c3s2)OCCO4)c2ncn(C)c(=O)c2c1

inhibition [1]: 15.1%
SMILES: CCOCn1cnc2c(-c3nc4c(s3)CCCC4)cc(C)cc2c1=O

inhibition [1]: 33.2%
SMILES: Cc1cc(-c2nc3c(Cl)cc(OCCN)cc3s2)c2ncn(C)c(=O)c2c1

inhibition ([1]; filed as antagonist): 9.3%
SMILES: CCCCc1cc(-c2nc3c(s2)CCCC3)c2ncn(CC)c(=O)c2c1

inhibition ([1]; filed as antagonist): 94.5%
SMILES: Cc1cc(-c2nc3c(Cl)cc(OCCNC(=O)c4ccccc4)cc3s2)c2ncn(C)c(=O)c2c1
